Measured values reported in ChEMBL document CHEMBL1130127, “Synthesis, photophysical properties, in vivo photosensitizing efficacy, and human serum albumin binding properties of some novel bacteriochlorins” (J Med Chem, 1997).
One block for each molecule: values may come before it. Calls of active or inactive are those of the source. No cut-off for these calls is given here.

Experiments:
[1] = tested on: Mus musculus; assay: The compound was tested in vivo for photosensitizing efficacy in DBA/2 Mice transplanted with SMT/F tumors and the activity is expressed as % response at ( 26-30 days) 24 hours post injection at 5.0 mg/kg concentration; type: functional, organism-based; parameters: dose 5 mg/kg
How it was run: (§1)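 Female DBA/2 HA-DD mice, 5-7 weeks old. A 1 mm SMT-F tumor piece from a donor was trocar-implanted subcutaneously in the axilla. At about 5 mm tumor diameter, sensitizer in 1% Tween 80/water was given iv; dose was based on extinction coefficient. At 3 or 24 h after injection, restrained mice had the tumor lit with 135 J/cm2 laser light at the in vivo long-wavelength maximum. Tumor response was followed to day 30; six mice/group.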

[2] = tested on: Mus musculus; assay: The compound was tested in vivo for photosensitizing efficacy in DBA/2 Mice transplanted with SMT/F tumors and the activity is expressed as % response at (11-15 days) 24 hours post injection at 5.0 mg/kg concentration; type: functional, organism-based; parameters: dose 5 mg/kg; how it was run: as §1
[3] = tested on: Mus musculus; assay: The compound was tested in vivo for photosensitizing efficacy in DBA/2 Mice transplanted with SMT/F tumors and the activity is expressed as % response at (16-20 days) 24 hours post injection at 5.0 mg/kg concentration; type: functional, organism-based; parameters: dose 5 mg/kg; how it was run: as §1
[4] = tested on: Mus musculus; assay: The compound was tested in vivo for photosensitizing efficacy in DBA/2 Mice transplanted with SMT/F tumors and the activity is expressed as % response at ( 21-25 days) 24 hours post injection at 5.0 mg/kg concentration; type: functional, organism-based; parameters: dose 5 mg/kg; how it was run: as §1
[5] = tested on: Mus musculus; assay: The compound was tested in vivo for photosensitizing efficacy in DBA/2 Mice transplanted with SMT/F tumors and the activity is expressed as % response at (1-5 days) 24 hours post injection at 5.0 mg/kg concentration; type: functional, organism-based; parameters: dose 5 mg/kg; how it was run: as §1
[6] = tested on: Mus musculus; assay: The compound was tested in vivo for photosensitizing efficacy in DBA/2 Mice transplanted with SMT/F tumors and the activity is expressed as % response at ( 6-10 days) 24 hours post injection at 5.0 mg/kg concentration; type: functional, organism-based; parameters: dose 5 mg/kg; how it was run: as §1
[7] = tested on: Mus musculus; assay: The compound was tested in vivo for photosensitizing efficacy in DBA/2 Mice transplanted with SMT/F tumors and the activity is expressed as % response at (1-5 days) 24 hours post injection at 5 mg/kg concentration; No response; type: functional, organism-based; parameters: dose 5 mg/kg; how it was run: as §1
[8] = tested on: Mus musculus; assay: The compound was tested in vivo for photosensitizing efficacy in DBA/2 Mice transplanted with SMT/F tumors and the activity is expressed as % response at (11-15 days) 24 hours post injection at 5 mg/kg concentration; No response; type: functional, organism-based; parameters: dose 5 mg/kg; how it was run: as §1
[9] = tested on: Mus musculus; assay: The compound was tested in vivo for photosensitizing efficacy in DBA/2 Mice transplanted with SMT/F tumors and the activity is expressed as % response at (11-15 days) 3 hours post injection at 2.5 mg/kg concentration; No response; type: functional, organism-based; parameters: dose 2.5 mg/kg; how it was run: as §1
[10] = tested on: Mus musculus; assay: The compound was tested in vivo for photosensitizing efficacy in DBA/2 Mice transplanted with SMT/F tumors and the activity is expressed as % response at (21-25 days) 3 hours post injection at 2.5 mg/kg concentration; No response; type: functional, organism-based; parameters: dose 2.5 mg/kg; how it was run: as §1
[11] = tested on: Mus musculus; assay: The compound was tested in vivo for photosensitizing efficacy in DBA/2 Mice transplanted with SMT/F tumors and the activity is expressed as % response at (6-10 days) 24 hours post injection at 5 mg/kg concentration; No response; type: functional, organism-based; parameters: dose 5 mg/kg
[12] = tested on: Mus musculus; assay: The compound was tested in vivo for photosensitizing efficacy in DBA/2 Mice transplanted with SMT/F tumors and the activity is expressed as % response at (26-30 days) 3 hours post injection at 2.5 mg/kg concentration; No response; type: functional, organism-based; parameters: dose 2.5 mg/kg
[13] = tested on: Mus musculus; assay: The compound was tested in vivo for photosensitizing efficacy in DBA/2 Mice transplanted with SMT/F tumors and the activity is expressed as % response at (26-30 days) 3 hours post injection at 5 mg/kg concentration; type: functional
[14] = tested on: Mus musculus; assay: The compound was tested in vivo for photosensitizing efficacy in DBA/2 Mice transplanted with SMT/F tumors and the activity is expressed as % response at (1-5 days) 3 hours post injection at 5.0 mg/kg concentration; type: functional; how it was run: as §1
[15] = tested on: Mus musculus; assay: The compound was tested in vivo for photosensitizing efficacy in DBA/2 Mice transplanted with SMT/F tumors and the activity is expressed as % response at (16-20 days) 24 hours post injection at 5 mg/kg concentration; No response; type: functional, organism-based; parameters: dose 5 mg/kg; how it was run: as §1
[16] = tested on: Mus musculus; assay: The compound was tested in vivo for photosensitizing efficacy in DBA/2 Mice transplanted with SMT/F tumors and the activity is expressed as % response at (21-25 days) 24 hours post injection at 5 mg/kg concentration; No response; type: functional, organism-based; parameters: dose 5 mg/kg; how it was run: as §1
[17] = tested on: Mus musculus; assay: The compound was tested in vivo for photosensitizing efficacy in DBA/2 Mice transplanted with SMT/F tumors and the activity is expressed as % response at (16-20 days) 3 hours post injection at 5 mg/kg concentration; type: functional; how it was run: as §1
[18] = tested on: Mus musculus; assay: The compound was tested in vivo for photosensitizing efficacy in DBA/2 Mice transplanted with SMT/F tumors and the activity is expressed as % response at (21-25 days) 3 hours post injection at 5 mg/kg concentration; type: functional
[19] = tested on: Mus musculus; assay: The compound was tested in vivo for photosensitizing efficacy in DBA/2 Mice transplanted with SMT/F tumors and the activity is expressed as % response at (1-5 days) 3 hours post injection at 2.5 mg/kg concentration; No response; type: functional, organism-based; parameters: dose 2.5 mg/kg; how it was run: as §1
[20] = tested on: Mus musculus; assay: The compound was tested in vivo for photosensitizing efficacy in DBA/2 Mice transplanted with SMT/F tumors and the activity is expressed as % response at (6-10 days) 3 hours post injection at 2.5 mg/kg concentration; No response; type: functional, organism-based; parameters: dose 2.5 mg/kg
[21] = tested on: Mus musculus; assay: The compound was tested in vivo for photosensitizing efficacy in DBA/2 Mice transplanted with SMT/F tumors and the activity is expressed as % response at (26-30 days) 24 hours post injection at 5 mg/kg concentration; No response; type: functional, organism-based; parameters: dose 5 mg/kg
[22] = tested on: Mus musculus; assay: The compound was tested in vivo for photosensitizing efficacy in DBA/2 Mice transplanted with SMT/F tumors and the activity is expressed as % response at (16-20 days) 3 hours post injection at 2.5 mg/kg concentration; No response; type: functional, organism-based; parameters: dose 2.5 mg/kg; how it was run: as §1
[23] = tested on: Mus musculus; assay: The compound was tested in vivo for photosensitizing efficacy in DBA/2 Mice transplanted with SMT/F tumors and the activity is expressed as % response at (11-15 days) 3 hours post injection at 5 mg/kg concentration; type: functional; how it was run: as §1
[24] = target: Albumin (Homo sapiens, UniProt P02768); assay: Binding affinity against Human serum albumin(Site I).
Sequence of Albumin (P02768 whole entry): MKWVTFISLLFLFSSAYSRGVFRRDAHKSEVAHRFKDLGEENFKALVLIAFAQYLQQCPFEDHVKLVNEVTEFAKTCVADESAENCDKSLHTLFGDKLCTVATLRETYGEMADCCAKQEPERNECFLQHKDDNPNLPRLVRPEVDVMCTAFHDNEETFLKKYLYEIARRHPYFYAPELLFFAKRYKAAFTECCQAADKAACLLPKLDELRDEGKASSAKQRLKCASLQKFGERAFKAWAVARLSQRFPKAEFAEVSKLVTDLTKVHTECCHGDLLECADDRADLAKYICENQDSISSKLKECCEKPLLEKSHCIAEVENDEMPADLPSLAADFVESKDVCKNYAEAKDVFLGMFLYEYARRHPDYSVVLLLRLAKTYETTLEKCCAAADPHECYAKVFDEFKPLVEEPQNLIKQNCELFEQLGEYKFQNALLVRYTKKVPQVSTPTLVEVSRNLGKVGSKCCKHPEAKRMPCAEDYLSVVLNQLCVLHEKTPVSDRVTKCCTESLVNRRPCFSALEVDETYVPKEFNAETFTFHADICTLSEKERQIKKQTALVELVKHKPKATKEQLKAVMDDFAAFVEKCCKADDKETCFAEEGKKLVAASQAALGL
How it was run: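 Fluorometric titration: HSA and sensitizer fixed at 1 × 10^-6 mol/L. Site probe varied 4 × 10^-7 to 2 × 10^-6 mol/L: DNSA for site I, read at 472 nm; DP for site II, read at 476 nm; excitation 340 nm. Incubated 4 °C, pH 7.0, 4 h, dark. Bound probe taken from standard curves of free probe (water) and HSA-bound probe (2.5 × 10^-5 mol/L HSA).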

[25] = tested on: Mus musculus; assay: The compound was tested in vivo for photosensitizing efficacy in DBA/2 Mice transplanted with SMT/F tumors and the activity is expressed as % response at (6-10 days) 3 hours post injection at 5 mg/kg concentration; type: functional

Molecule: PORFIMER SODIUM
Response [1]: 50%
Response [2]: 80%
Response [3]: 60%
Response [4]: 50%
Response [5]: 100%
Response [6]: 100%

Binding constant [24]: 500000 l M-1
Molecule: CCc1c(C)c2[nH]c1cc1[nH]c(cc3nc4c(c5nc(c2C=O)[C@@H](C)[C@@H]5CCC(=O)NC(CC(=O)OC(C)(C)C)C(=O)OC(C)(C)C)CCC4=C3C)C(O)(CC)C1(C)O (stereo not given in full)
Response [7]: inactive
Response [8]: inactive
Response [9]: inactive
Response [10]: inactive
Response [11]: inactive
Response [12]: inactive
Response [13]: 50%
Response [14]: 100%
Response [15]: inactive
Response [16]: inactive
Response [17]: 80%
Response [18]: 50%
Response [19]: inactive
Response [20]: inactive
Response [21]: inactive
Response [22]: inactive
Response [23]: 100%
Response [25]: 100%
